Results reported in article PMC9796011 (Journal of Gastroenterology and Hepatology, 2022).

Columns and labels:
Crohn's disease = details: cited from earlier work
[1] = Plasma concentration of adrenomedullin; assay type: in vivo; details: human, intravenous
Method in brief: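 Blood was drawn before and at 4, 8 and 10 h after the start of the 8-h infusion (10 or 15 ng/kg/min) on days 1 and 7, and at 4 and 8 weeks. Test compound was measured by automated ELISA. Cmax and Tmax were read directly from the data; AUC was computed over 0–10 h. Values are mean ± SD.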

[2] = system: patients with biologic‐resistant CD; assay: Safety evaluation: adverse events, vital signs; assay type: in vivo, human
Method in brief: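 All 24 patients, hospitalized for the 7-day infusion of placebo or 10 or 15 ng/kg/min test compound (8 h/day), were assessed for AEs and SAEs throughout the study. Vital signs, blood and urine tests and 12-lead ECG were taken at set times after dosing, with screening within 2 weeks before therapy. Patients with systolic BP <90 mmHg or pulse <45 bpm were excluded.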

[3] = system: patients with biologic‐resistant CD; assay: Phase 2a trial: Crohn's disease activity index; assay type: in vivo, human; details: 10 + 15 ng/kg/min groups pooled, mean ± SD
Method in brief: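 Patients (n = 24) were randomized 1:1:1 in blocks of three to placebo or 10 or 15 ng/kg/min test compound, infused 8 h/day for 7 days alongside ongoing biologic. Doctors scored CDAI by questionnaire at baseline and at 4, 6, 8, 16 and 24 weeks. Response was a drop of ≥50 points; remission was CDAI ≤150. Changes are mean ± SD, compared by t-test/ANOVA and, over 0–24 weeks, by a mixed-effects model.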

[4] = Trough level of infliximab; assay type: in vivo, human; details: CD patients; 4 and 8 weeks vs day 1
Method in brief: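 Serum was collected immediately before each biologic dose. Infliximab trough levels were measured by ELISA at a contract lab in patients given placebo or 10 or 15 ng/kg/min test compound, infused 8 h/day for 7 days starting on the day of biologic dosing; changes were assessed at 8 weeks.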

[5] = system: patients with biologic‐resistant CD; assay: CRP, fecal calprotectin and FIT; assay type: in vivo, human; details: CRP at 2, 4, 8 weeks; fecal calprotectin and FIT at 1 week; data not shown
Method in brief: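 Adults with biologic-resistant CD at 16 Japanese centres were randomized 1:1:1 to placebo or 10 or 15 ng/kg/min of test compound, infused 8 h/day for 7 days from the day of biologic dosing. CRP was measured at 2, 4 and 8 weeks. Stool was collected before dosing and on day 8 for fecal calprotectin (fluorescence enzyme immunoassay) and FIT by a commercial lab. Groups were compared by t-test and ANOVA with Fisher's test.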

Infliximab
Annual risk of loss of infliximab response (Crohn's disease): 13 % per patient‐year

CC[C@H](C)[C@H](NC(=O)[C@H](CCC(N)=O)NC(=O)[C@H](Cc1c[nH]cn1)NC(=O)[C@H](C)NC(=O)[C@H](CC(C)C)NC(=O)[C@H](CCCCN)NC(=O)[C@H](CCC(N)=O)NC(=O)[C@@H](NC(=O)[C@@H](NC(=O)[C@@H]1CSSC[C@H](NC(=O)CNC(=O)[C@H](Cc2ccccc2)NC(=O)[C@H](CO)NC(=O)[C@H](CCCNC(=N)N)NC(=O)[C@H](CC(C)C)NC(=O)CNC(=O)[C@H](CCC(N)=O)NC(=O)[C@H](Cc2ccccc2)NC(=O)[C@H](CC(N)=O)NC(=O)[C@H](CC(N)=O)NC(=O)[C@H](CCSC)NC(=O)[C@H](CO)NC(=O)[C@H](CCC(N)=O)NC(=O)[C@H](CCCNC(=N)N)NC(=O)[C@@H](N)Cc2ccc(O)cc2)C(=O)N[C@@H](CCCNC(=N)N)C(=O)N[C@@H](Cc2ccccc2)C(=O)NCC(=O)N[C@@H]([C@@H](C)O)C(=O)N1)[C@@H](C)O)C(C)C)C(=O)N[C@@H](Cc1ccc(O)cc1)C(=O)N[C@@H](CCC(N)=O)C(=O)N[C@@H](Cc1ccccc1)C(=O)N[C@H](C(=O)N[C@@H](CC(=O)O)C(=O)N[C@@H](CCCCN)C(=O)N[C@@H](CC(=O)O)C(=O)N[C@@H](CCCCN)C(=O)N[C@@H](CC(=O)O)C(=O)N[C@@H](CC(N)=O)C(=O)N[C@H](C(=O)N[C@@H](C)C(=O)N1CCC[C@H]1C(=O)N[C@@H](CCCNC(=N)N)C(=O)N[C@@H](CO)C(=O)N[C@@H](CCCCN)C(=O)N[C@H](C(=O)N[C@@H](CO)C(=O)N1CCC[C@H]1C(=O)N[C@@H](CCC(N)=O)C(=O)NCC(=O)N[C@@H](Cc1ccc(O)cc1)C(N)=O)[C@@H](C)CC)C(C)C)[C@@H](C)O [Adrenomedullin]
AUC(0-t) ([1]; 10 ng/kg/min): 0.247 ± 0.06 ng·h/mL | AUC(0-t) ([1]; 15 ng/kg/min): 0.441 ± 0.245 ng·h/mL | Cmax ([1]; 15 ng/kg/min): 0.0653 ± 0.043 ng/mL | Any adverse events, patients (%) ([2]; 10 ng/kg/min, 8 patients): 7 (88%) | Deaths ([2]; 10 ng/kg/min, 8 patients): 0 | Decrease in body weight, patients (%) ([2]; 10 ng/kg/min, 8 patients): 0 | Dehydration, patients (%) ([2]; 10 ng/kg/min, 8 patients): 0 | Dizziness, patients (%) ([2]; 10 ng/kg/min, 8 patients): 1 (13%) | Fever up, patients (%) ([2]; 10 ng/kg/min, 8 patients): 0 | Flushing, patients (%) ([2]; 10 ng/kg/min, 8 patients): 1 (13%) | Head discomfort, patients (%) ([2]; 10 ng/kg/min, 8 patients): 0 | Headache, patients (%) ([2]; 10 ng/kg/min, 8 patients): 3 (38%) | Increase in transaminase level, patients (%) ([2]; 10 ng/kg/min, 8 patients): 0 | Lumbago, patients (%) ([2]; 10 ng/kg/min, 8 patients): 0 | Moderate to severe adverse events, patients (%) ([2]; 10 ng/kg/min, 8 patients): 1 (13%) | Nasopharyngitis, patients (%) ([2]; 10 ng/kg/min, 8 patients): 1 (13%) | Palpitation, patients (%) ([2]; 10 ng/kg/min, 8 patients): 1 (13%) | Rash, patients (%) ([2]; 10 ng/kg/min, 8 patients): 1 (13%) | Right bundle branch block, patients (%) ([2]; 10 ng/kg/min, 8 patients): 0 | Serious adverse events, patients (%) ([2]; 10 ng/kg/min, 8 patients): 0 | Vomiting, patients (%) ([2]; 10 ng/kg/min, 8 patients): 0 | Any adverse events, patients (%) ([2]; 15 ng/kg/min, 8 patients): 8 (100%) | Deaths ([2]; 15 ng/kg/min, 8 patients): 0 | Decrease in body weight, patients (%) ([2]; 15 ng/kg/min, 8 patients): 0 | Dehydration, patients (%) ([2]; 15 ng/kg/min, 8 patients): 1 (13%) | Dizziness, patients (%) ([2]; 15 ng/kg/min, 8 patients): 0 | Fever up, patients (%) ([2]; 15 ng/kg/min, 8 patients): 3 (38%) | Flushing, patients (%) ([2]; 15 ng/kg/min, 8 patients): 1 (13%) | Head discomfort, patients (%) ([2]; 15 ng/kg/min, 8 patients): 1 (13%) | Headache, patients (%) ([2]; 15 ng/kg/min, 8 patients): 7 (88%) | Increase in transaminase level, patients (%) ([2]; 15 ng/kg/min, 8 patients): 1 (13%) | Lumbago, patients (%) ([2]; 15 ng/kg/min, 8 patients): 0 | Moderate to severe adverse events, patients (%) ([2]; 15 ng/kg/min, 8 patients): 3 (38%) | Nasopharyngitis, patients (%) ([2]; 15 ng/kg/min, 8 patients): 2 (25%) | Palpitation, patients (%) ([2]; 15 ng/kg/min, 8 patients): 2 (25%) | Rash, patients (%) ([2]; 15 ng/kg/min, 8 patients): 1 (13%) | Right bundle branch block, patients (%) ([2]; 15 ng/kg/min, 8 patients): 1 (13%) | Vomiting, patients (%) ([2]; 15 ng/kg/min, 8 patients): 1 (13%) | Changes in blood pressure and pulse rate ([2]; all groups, throughout the drug administration period, data not shown): did not observe any statistically significant changes | Changes in CDAI ([3]; 4 weeks, n = 16): −71 ± 83 | Changes in CDAI ([3]; 6 weeks, n = 14): −72 ± 67 | Changes in CDAI (primary endpoint) ([3]; 8 weeks, n = 15): −81 ± 73 | Changes in CDAI ([3]; 16 weeks, n = 10): −61 ± 51 | Changes in CDAI ([3]; 24 weeks, n = 9): −81 ± 46 | Trough levels of biologics (infliximab, adalimumab) after AM administration [4]: did not change | Changes in CRP levels, fecal calprotectin and FIT versus placebo [5]: no differences
